Here are results for 20 molecules from PubChem BioAssay.

Activity calls are given as the source filed them.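 Rule for the calls, unless noted: active = viability at or below 30% in both replicate assays; inconclusive = viability at or below 30% in just one of the two assays; inactive = the rest.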

A short description of assay [1]: HUVEC growth inhibition – cell-based, human, primary screen (AID 575).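 Note: 100% = median of untreated cell wells with 0.1% DMSO on each plate.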 The conditions noted are these: HUVEC proliferation, CellTiter-Glo luminescence, 72 h; at 10 µM; stronger effect = lower value. In short, it runs like this:
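Assay system: Primary human umbilical vein endothelial cells | Quantity: 1250 cells per well | Medium: Supplemented EBM, 2% fetal bovine serum | Detection: CellTiter-Glo luminescence measuring cellular ATP | Read-out: % viability vs DMSO wells | Plate: Collagen-coated 384-well format | Times: 72 h exposure, 37 °C, 5% CO2, 30 min RT equilibration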

The nature of assay [2]: H69AR cell proliferation blockers – human, duplicate replicates, primary screen (AID 580;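 active = viability at or under a set limit in both replicates, limit being median viability minus 3 SD, cut at about 48% in these data, passing the limit was not always enough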;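 note: 100% = mean luminescence of untreated wells and 0% = no signal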). The conditions noted are these: H69AR lung tumor cells viability, ATP luminescence, 72 h; at 10 µM; stronger effect = lower value.
Assay [3] is described as follows: MRP1 drug-resistance reversers in H69AR cells – cell-based, doxorubicin co-treatment, pilot screen (AID 601;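 active = viability loss from added drug above about 55%, and viability with drug at most 40%, in both replicates, limit read from the data, passing the limit was not always enough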). The conditions noted are these: CellTiter-Glo, 72 h, at 10 µM; for differential viability (reversal): stronger effect = higher value.
Assay [4] is described as follows: yeast transport mutant growth inhibition pilot in 384-well plates, post-Golgi transport modulator project (AID 636; in the data active = inhibition above about 31%). The conditions noted are these: absorbance 615 nm, about 18 h, stronger effect = higher value.
The nature of assay [5]: growth suppression of yeast trafficking mutant, preliminary HTS, modulators of trafficking downstream of Golgi apparatus project, 1536-format plate, OD 615 nm (AID 637; in the data active = inhibition above about 30%). Particulars: yeast transport mutant growth, absorbance 615 nm, 18 h; stronger effect = higher value.
Where [6] appears, read: H69AR cells + 2 uM doxorubicin, measured here: viability with 2 uM doxorubicin, stronger effect = lower value.
Where [7] appears, read: H69AR cells, compound alone cytotoxicity.

Broadly, the viability is a read-out of living cells in per cent, often relative to untreated cells. As usually defined, the inhibition is the drop in the measured response relative to a control, in per cent. As for `Nc1nc(SCCOc2ccccc2)n[nH]1`, the viability in assay [1] is 94.1% (inactive); in assay [2], 97% (inactive); in assay [3] (setting [6]), 90.8%; in assay [3] (setting [7]), 97%. In addition, the differential viability (reversal) in assay [3] (H69AR cells + 2 uM doxorubicin) was 6.12% (inactive). The results for the inhibition in assay [4] and in assay [5] were -5.19% (inactive) and -5.24% (inactive), respectively.
Regarding `CSc1nnc(-c2cnccn2)n1C`, the viability in assay [1] is 107% (inactive); in assay [2], 90.7% (inactive); in assay [3] (setting [6]), 89.7%; in assay [3] (setting [7]) it was 90.7%. The differential viability (reversal) in assay [3] (H69AR cells + 2 uM doxorubicin) is 0.99% (inactive). In addition, the values for the inhibition in assay [4] and in assay [5] were -0.39% (inactive) and 4.92% (inactive), respectively.
As for `O=C(CSc1nnc2c3cc(F)ccc3nc(-c3ccccc3)n12)N1CCOCC1`, the viability in assay [1] was 77% (inactive); in assay [2], 72.6% (inactive); in assay [3] (setting [6]) it was 72.5%; in assay [3] (setting [7]), 72.6%. In addition, the differential viability (reversal) in assay [3] (H69AR cells + 2 uM doxorubicin) is 0.06% (inactive). The inhibition in assay [4] is 0.27% (inactive); in assay [5] it was 1.59% (inactive).
In the case of `CC(C)C1N=C2c3ccccc3N=C(SCC(=O)NCCc3ccc(S(N)(=O)=O)cc3)N2C1=O` (stereo not given), the viability in assay [1] is 82.8% (inactive); in assay [2], 86.7% (inactive); in assay [3] (setting [6]), 82.3%; in assay [3] (setting [7]), 86.7%. For the same molecule, the differential viability (reversal) in assay [3] (H69AR cells + 2 uM doxorubicin) is 4.46% (inactive). Moreover, the inhibition in assay [4] was -2.47% (inactive); in assay [5], 4.13% (inactive).
Regarding `CCOC(=O)C1C(=O)NC(SCC(=O)Nc2nccs2)=C(C#N)C1c1ccccc1OCC` (stereo not given), the viability is 76.2% (inactive) in assay [1], 71.3% (inactive) in assay [2], 72.3% in assay [3] (setting [6]) and 71.3% in assay [3] (setting [7]). In assay [3] (H69AR cells + 2 uM doxorubicin), the differential viability (reversal) was -1.05% (inactive). Also, the inhibition in assay [4] was -1.45% (inactive); in assay [5], 7.78% (inactive).
For the molecule `Cn1nc(-c2ccc(C(=O)NCC3CCCO3)cc2)c2ccccc2c1=O` (stereo not given), the viability was 88.3% (inactive) in assay [1], 84.7% (inactive) in assay [2], 71.2% in assay [3] (setting [6]) and 84.7% in assay [3] (setting [7]). In assay [3] (H69AR cells + 2 uM doxorubicin), the differential viability (reversal) is 13.5% (inactive). For the same molecule, the inhibition was -3.12% (inactive) in assay [4] and 7.14% (inactive) in assay [5].
Take `CCCC(=O)N1CCN(c2ccc(NC(=O)c3ccc(Br)o3)cc2)CC1`: the viability in assay [1] is 125% (inactive); in assay [2], 104% (inactive); in assay [3] (setting [6]), 101%; in assay [3] (setting [7]), 104%. Besides, the differential viability (reversal) in assay [3] (H69AR cells + 2 uM doxorubicin) is 3.6% (inactive). Moreover, the values for the inhibition in assay [4] and in assay [5] were 1.58% (inactive) and -2.22% (inactive), respectively.
Turning to `CC(C)[C@H](NC(=O)OC(C)(C)C)c1nnc(S(=O)(=O)Cc2c(F)cccc2Cl)o1`, the viability in assay [1] is 69.5% (inactive); in assay [2], 1.65% (active); in assay [3] (setting [6]), 1.58%; in assay [3] (setting [7]), 1.65%. The differential viability (reversal) in assay [3] (H69AR cells + 2 uM doxorubicin) was 0.065% (inactive). Further, the inhibition in assay [4] is -2.76% (inactive); in assay [5], 9.02% (inactive).
For `O=C(Cc1ccccc1)Nc1ccc(CN2CCOCC2)cc1`, the viability in assay [1] was 105% (inactive); in assay [2] it was 97.3% (inactive); in assay [3] (setting [6]), 91.2%; in assay [3] (setting [7]), 97.3%. The differential viability (reversal) in assay [3] (H69AR cells + 2 uM doxorubicin) was 6.05% (inactive). Besides, the inhibition in assay [4] was -4.67% (inactive); in assay [5] it was -2.38% (inactive).
For `Cc1ccc(Nc2cc(C)nc3nnnn23)cc1`, the viability in assay [1] is 78.5% (inactive); in assay [2] it was 93.4% (inactive); in assay [3] (setting [6]), 85.1%; in assay [3] (setting [7]), 93.4%. In addition, the differential viability (reversal) in assay [3] (H69AR cells + 2 uM doxorubicin) is 8.3% (inactive). Moreover, the inhibition was -5.06% (inactive) in assay [4] and -2.06% (inactive) in assay [5].
Consider `O=C(Nc1ccc(N2CCOCC2)cc1)C1CC1`, for which the viability in assay [1] was 109% (inactive); in assay [2] it was 97.1% (inactive); in assay [3] (setting [6]) it was 89%; in assay [3] (setting [7]), 97.1%. Further, the differential viability (reversal) in assay [3] (H69AR cells + 2 uM doxorubicin) is 8.07% (inactive). Besides, the inhibition is -5.33% (inactive) in assay [4] and 3.49% (inactive) in assay [5].
As to `CCOC(=O)C1CCN(C(=O)Nc2ccc(Cl)cc2Cl)CC1`, the viability was 100% (inactive) in assay [1], 104% (inactive) in assay [2], 84.1% in assay [3] (setting [6]) and 104% in assay [3] (setting [7]). Also, the differential viability (reversal) in assay [3] (H69AR cells + 2 uM doxorubicin) was 19.9% (inactive). The inhibition in assay [4] is -4.61% (inactive); in assay [5], 3.65% (inactive).
Take `Cc1cc(/C=c2/sc3nc4ccccc4n3c2=O)c(C)n1-c1ccccn1`: the viability is 77.6% (inactive) in assay [1], 63% (inactive) in assay [2], 65.2% in assay [3] (setting [6]) and 63% in assay [3] (setting [7]). Besides, the differential viability (reversal) in assay [3] (H69AR cells + 2 uM doxorubicin) was -2.23% (inactive). The inhibition in assay [4] is 2.4% (inactive); in assay [5] it was -0.48% (inactive).
On to `CN(C)C(=O)C12CCC(C)(c3nc4ccccc4nc31)C2(C)C` (stereo not given), for which the viability in assay [1] was 105% (inactive); in assay [2], 88.8% (inactive); in assay [3] (setting [6]), 85.8%; in assay [3] (setting [7]), 88.8%. The differential viability (reversal) in assay [3] (H69AR cells + 2 uM doxorubicin) was 2.95% (inactive). In addition, the inhibition in assay [4] was 3.03% (inactive); in assay [5], -4.6% (inactive).
`Nc1nnc(-c2cc3ccccc3oc2=O)s1`: the viability in assay [1] is 91.8% (inactive); in assay [2], 91.7% (inactive); in assay [3] (setting [6]), 91.4%; in assay [3] (setting [7]), 91.7%. In addition, the differential viability (reversal) in assay [3] (H69AR cells + 2 uM doxorubicin) was 0.3% (inactive). Also, the inhibition in assay [4] is -0.66% (inactive); in assay [5], 2.38% (inactive).
Turning to `O=C(Nc1nnc(CCN2CCCCC2)s1)C1CCCCC1`, the viability in assay [1] is 93.4% (inactive); in assay [2], 91.9% (inactive); in assay [3] (setting [6]), 84.7%; in assay [3] (setting [7]), 91.9%. In assay [3] (H69AR cells + 2 uM doxorubicin), the differential viability (reversal) is 7.11% (inactive). Further, the inhibition in assay [4] was -5.73% (inactive); in assay [5] it was 4.76% (inactive).
Consider `COc1ccc(CCN2C(=O)C3C4C=CC(C4)C3C2=O)cc1OC` (stereo not given), for which the viability in assay [1] is 97.7% (inactive); in assay [2], 99.8% (inactive); in assay [3] (setting [6]), 94.8%; in assay [3] (setting [7]), 99.8%. The differential viability (reversal) in assay [3] (H69AR cells + 2 uM doxorubicin) is 5.05% (inactive). Besides, the values for the inhibition in assay [4] and in assay [5] were -6.71% (inactive) and -4.44% (inactive), respectively.
Turning to `CN(c1cccc(NC(=O)COc2ccccc2)c1)S(C)(=O)=O`, the viability in assay [1] is 108% (inactive); in assay [2] it was 96% (inactive); in assay [3] (setting [6]) it was 99%; in assay [3] (setting [7]) it was 96%. For the same molecule, the differential viability (reversal) in assay [3] (H69AR cells + 2 uM doxorubicin) was -3.07% (inactive). The inhibition is 4.47% (inactive) in assay [4] and 0.32% (inactive) in assay [5].
For the molecule `Cc1cccnc1NC(=O)CCCN1C(=O)c2ccccc2C1=O`, the viability is 114% (inactive) in assay [1], 94.7% (inactive) in assay [2], 90% in assay [3] (setting [6]) and 94.7% in assay [3] (setting [7]). Also, the differential viability (reversal) in assay [3] (H69AR cells + 2 uM doxorubicin) is 4.67% (inactive). Further, the inhibition in assay [4] was -6.13% (inactive); in assay [5], 3.97% (inactive).
In the case of `CC(C)(C)OC(=O)N1CCN(c2ccc(NC(=O)c3cc4ccccc4oc3=O)cc2)CC1`, the viability in assay [1] was 103% (inactive); in assay [2] it was 93% (inactive); in assay [3] (setting [6]), 84.8%; in assay [3] (setting [7]), 93%. In addition, the differential viability (reversal) in assay [3] (H69AR cells + 2 uM doxorubicin) was 8.14% (inactive). The inhibition in assay [4] is -5.45% (inactive); in assay [5] it was 1.59% (inactive).
